# Data from ChEMBL document CHEMBL3585292, “Anti-dormant mycobacterial activity and target analysis of nybomycin produced by a marine-derived Streptomyces sp” (2015).
# Calls of active or inactive are those of the source. The rule behind the calls is not given here.
# Tests used:
# [1] = test system: Mycolicibacterium smegmatis; assay: Antibacterial activity against Mycobacterium smegmatis MC2 155 under aerobic condition after 36 hrs by MTT assay; format: functional; conditions: str. MC2 155, 36 h
# Outline: (§1)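 MTT microdilution. Mid-log bacilli in 7H9 with 10% OADC, 0.5% glycerol, 0.05% Tween 80, seeded at 1 × 10⁴ CFU/0.1 mL (M. smegmatis) or 1 × 10⁵ CFU/0.1 mL (BCG, M. tuberculosis), then serially diluted sample added. Aerobic incubation at 37 °C; hypoxic incubation at 37 °C under N2 with 0.2% O2. MTT (0.5 mg/mL, 50 µL) added for 12 h more, OD560 read to give MIC.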
# [2] = test system: Mycolicibacterium smegmatis; assay: Antibacterial activity against Mycobacterium smegmatis MC2 155 under hypoxic condition after 96 hrs by MTT assay; format: functional; conditions: str. MC2 155, 96 h; outline: as §1
# [3] = test system: Mycobacterium tuberculosis; assay: Antibacterial activity against Mycobacterium tuberculosis H37Rv under aerobic condition after 7 days by MTT assay; format: functional; conditions: 168 h; outline: as §1
# [4] = test system: Mycobacterium tuberculosis; assay: Antibacterial activity against Mycobacterium tuberculosis T1413 under aerobic condition after 7 days by MTT assay; format: functional; conditions: T1413, 168 h; outline: as §1
# [5] = test system: Mycobacterium tuberculosis; assay: Antibacterial activity against Mycobacterium tuberculosis T1538 under aerobic condition after 7 days by MTT assay; format: functional; conditions: T1538, 168 h; outline: as §1
# [6] = test system: Mycolicibacterium smegmatis; assay: Antibacterial activity against Mycobacterium smegmatis MC2 155 assessed as induction of morphological changes at 1 ug/ml after 48 hrs by phase contrast/scanning electron microscopic analysis; format: functional, organism-based; conditions: str. MC2 155
# [7] = test system: Mycolicibacterium smegmatis; assay: Antibacterial activity against Mycobacterium smegmatis ICHO1034 harboring pMV206 with cloned 685769 to 689308 bp of Mycobacterium bovis BCG genome at 2 ug/ml by agar plate method; format: functional, organism-based
# [8] = test system: Mycolicibacterium smegmatis; assay: Antibacterial activity against Mycobacterium smegmatis ICHO1036 harboring pMV206 with cloned 700476 to 702854 bp of Mycobacterium bovis BCG genome at 2 ug/ml by agar plate method; format: functional, organism-based
# [9] = test system: Mycolicibacterium smegmatis; assay: Antibacterial activity against Mycobacterium smegmatis ICHO2012 harboring pYUB415 with cloned 686465 to 716464 bp of Mycobacterium bovis BCG genome at 2 ug/ml by agar plate method; format: functional, organism-based
# [10] = test system: Mycolicibacterium smegmatis; assay: Antibacterial activity against Mycobacterium smegmatis ICHO1035 harboring pMV206 with cloned 696695 to 700844 bp of Mycobacterium bovis BCG genome at 2 ug/ml by agar plate method; format: functional, organism-based
# [11] = test system: Mycolicibacterium smegmatis; assay: Antibacterial activity against Mycobacterium smegmatis ICHO1037 harboring pMV261 with cloned 4109204 to 4110235 bp of Mycobacterium bovis BCG genome at 2 ug/ml by agar plate method; format: functional, organism-based
# [12] = test system: Mycolicibacterium smegmatis; assay: Antibacterial activity against Mycobacterium smegmatis ICHO1034 harboring pMV206 with cloned 685769 to 689308 bp of Mycobacterium bovis BCG genome at 4 ug/ml by agar plate method; format: functional, organism-based
# [13] = test system: Mycolicibacterium smegmatis; assay: Antibacterial activity against Mycobacterium smegmatis ICHO1035 harboring pMV206 with cloned 696695 to 700844 bp of Mycobacterium bovis BCG genome at 4 ug/ml by agar plate method; format: functional, organism-based
# [14] = test system: Mycolicibacterium smegmatis; assay: Antibacterial activity against Mycobacterium smegmatis ICHO1036 harboring pMV206 with cloned 700476 to 702854 bp of Mycobacterium bovis BCG genome at 4 ug/ml by agar plate method; format: functional, organism-based
# [15] = test system: Mycolicibacterium smegmatis; assay: Antibacterial activity against Mycobacterium smegmatis ICHO1037 harboring pMV261 with cloned 4109204 to 4110235 bp of Mycobacterium bovis BCG genome at 4 ug/ml by agar plate method; format: functional, organism-based
# [16] = test system: Mycolicibacterium smegmatis; assay: Antibacterial activity against Mycobacterium smegmatis ICHO1038 harboring pMV261 with cloned 4126836 to 4129396 bp of Mycobacterium bovis BCG genome at 4 ug/ml by agar plate method; format: functional, organism-based
# [17] = test system: Mycolicibacterium smegmatis; assay: Antibacterial activity against Mycobacterium smegmatis ICHO2012 harboring pYUB415 with cloned 686465 to 716464 bp of Mycobacterium bovis BCG genome at 4 ug/ml by agar plate method; format: functional, organism-based
# [18] = Inhibition of nybomycin probe (2) binding to pMV206 DNA (unknown origin) with cloned 700476 to 702854 bp of Mycobacterium bovis BCG genome overexpressed in Mycobacterium smegmatis ICHO1036 at 60 uM after 1 hr by agarose gel electrophoresis
# [19] = Binding affinity to pMV206 DNA (unknown origin) with cloned 700476 to 702854 bp of Mycobacterium bovis BCG genome overexpressed in Mycobacterium smegmatis ICHO1036 at 260 pmol after 1 hr by agarose gel electrophoresis
# [20] = Binding affinity to pMV206 DNA (unknown origin) at 260 pmol after 1 hr by agarose gel electrophoresis
# [21] = Binding affinity to pMV206 DNA (unknown origin) with cloned 696695 to 700844 bp of Mycobacterium bovis BCG genome overexpressed in Mycobacterium smegmatis ICHO1035 at 260 pmol after 1 hr by agarose gel electrophoresis
compound,measurement,setting,value
Cc1cc(=O)n2c3c(c4c(cc13)c(CO)cc(=O)n4C)OC2,MIC,[1],1 µg/mL
same,MIC,[2],1 µg/mL
same,MIC,[3],4.2 µg/mL
same,MIC,[4],6.3 µg/mL
same,MIC,[5],5.2 µg/mL
same,Activity,[6],Active
same,Activity,[7],inactive
same,Activity,[8],inactive
same,Activity,[9],inactive
same,Activity,[10],Active
same,Activity,[11],Active
same,Activity,[12],Active
same,Activity,[13],Active
same,Activity,[14],Active
same,Activity,[15],Active
same,Activity,[16],Active
same,Activity,[17],inactive
same,inhibition,[18],Active
NNC(=O)c1ccncc1 [ISONIAZID],MIC,[1],2.5 µg/mL
same,MIC,[2],25 µg/mL
same,inhibition,[18],inactive
COC(=O)CCCc1cn(CCOCCOCCOCCOCCOCCOCCOCCOCCOCCOCCNC(=O)CCCC[C@@H]2SC[C@@H]3NC(=O)N[C@@H]32)nn1,MIC,[1],> 200 µg/mL
same,MIC,[2],> 200 µg/mL
same,Activity,[19],inactive
Cc1cc(=O)n2c3c(c4c(cc13)c(COC(=O)CCCc1cn(CCOCCOCCOCCOCCOCCOCCOCCOCCOCCOCCNC(=O)CCCC[C@@H]3SC[C@@H]5NC(=O)N[C@@H]53)nn1)cc(=O)n4C)OC2,MIC,[1],25 µg/mL
same,MIC,[2],6.25 µg/mL
same,Activity,[19],Active
same,Activity,[20],Active
same,Activity,[21],Active
